The source of these data is ChEMBL document CHEMBL1833793 (Bioorg Med Chem Lett, 2011).

The target of data set [1] is T1, Neuropeptide Y receptor type 1 (Homo sapiens, UniProt P25929).
T1 sequence (P25929 whole entry): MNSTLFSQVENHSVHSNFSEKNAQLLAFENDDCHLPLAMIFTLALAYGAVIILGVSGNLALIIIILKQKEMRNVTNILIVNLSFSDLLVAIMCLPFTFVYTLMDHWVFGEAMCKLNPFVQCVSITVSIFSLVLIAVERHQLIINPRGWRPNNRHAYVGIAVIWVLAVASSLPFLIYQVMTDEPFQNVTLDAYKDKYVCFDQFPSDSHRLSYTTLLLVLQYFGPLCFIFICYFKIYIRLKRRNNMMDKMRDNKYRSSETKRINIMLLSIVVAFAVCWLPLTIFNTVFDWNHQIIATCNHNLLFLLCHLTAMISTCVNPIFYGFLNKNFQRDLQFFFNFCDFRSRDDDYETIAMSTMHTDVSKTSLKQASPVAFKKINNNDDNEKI
Briefly: Antagonist activity at human NPY1 receptor assessed as calcium mobilization by FLIPR assay. The class given is functional.

In data set [2] the target is Neuropeptide Y receptor type 4 (Homo sapiens, UniProt P50391). Briefly: Antagonist activity at human NPY4 receptor assessed as calcium mobilization by FLIPR assay. The class given is functional. Background: A change in cytosolic calcium serves as a functional read-out for many receptors and channels.
Neuropeptide Y receptor type 4, sequence (P50391 whole entry): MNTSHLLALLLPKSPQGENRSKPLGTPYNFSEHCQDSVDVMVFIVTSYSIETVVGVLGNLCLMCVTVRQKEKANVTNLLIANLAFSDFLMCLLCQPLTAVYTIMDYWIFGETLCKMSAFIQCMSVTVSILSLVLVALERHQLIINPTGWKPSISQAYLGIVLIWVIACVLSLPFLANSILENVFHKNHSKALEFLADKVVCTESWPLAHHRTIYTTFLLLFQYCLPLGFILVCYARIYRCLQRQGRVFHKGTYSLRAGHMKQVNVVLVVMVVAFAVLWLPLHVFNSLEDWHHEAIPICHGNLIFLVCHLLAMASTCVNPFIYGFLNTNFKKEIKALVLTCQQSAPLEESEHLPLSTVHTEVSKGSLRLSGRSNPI
In data set [3] the target is T2, 5-hydroxytryptamine receptor 1A (Homo sapiens, UniProt P08908).
T2 sequence (P08908 whole entry): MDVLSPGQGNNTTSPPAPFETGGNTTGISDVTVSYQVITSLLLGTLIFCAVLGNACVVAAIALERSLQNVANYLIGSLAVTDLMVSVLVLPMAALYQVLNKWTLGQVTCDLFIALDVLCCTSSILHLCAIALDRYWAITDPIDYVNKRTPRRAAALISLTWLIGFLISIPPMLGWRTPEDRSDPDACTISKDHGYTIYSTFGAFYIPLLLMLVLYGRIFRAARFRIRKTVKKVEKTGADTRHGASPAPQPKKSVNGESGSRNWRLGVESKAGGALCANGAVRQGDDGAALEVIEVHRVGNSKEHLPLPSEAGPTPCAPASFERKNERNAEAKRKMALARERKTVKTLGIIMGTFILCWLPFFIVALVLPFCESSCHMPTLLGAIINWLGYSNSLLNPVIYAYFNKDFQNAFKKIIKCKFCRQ
The experiment in a line: Binding affinity to human 5HT1A receptor.

The nature of data set [4]: Plasma protein binding in rat. Format: ADME, cell-free. As to conditions: read-out: PPB (converted).
A further data set deals with Cytochrome P450 2C19 (Homo sapiens, UniProt P33261). Briefly: Inhibition of CYP2C19. The class given is ADME.
Cytochrome P450 2C19, sequence (P33261 whole entry): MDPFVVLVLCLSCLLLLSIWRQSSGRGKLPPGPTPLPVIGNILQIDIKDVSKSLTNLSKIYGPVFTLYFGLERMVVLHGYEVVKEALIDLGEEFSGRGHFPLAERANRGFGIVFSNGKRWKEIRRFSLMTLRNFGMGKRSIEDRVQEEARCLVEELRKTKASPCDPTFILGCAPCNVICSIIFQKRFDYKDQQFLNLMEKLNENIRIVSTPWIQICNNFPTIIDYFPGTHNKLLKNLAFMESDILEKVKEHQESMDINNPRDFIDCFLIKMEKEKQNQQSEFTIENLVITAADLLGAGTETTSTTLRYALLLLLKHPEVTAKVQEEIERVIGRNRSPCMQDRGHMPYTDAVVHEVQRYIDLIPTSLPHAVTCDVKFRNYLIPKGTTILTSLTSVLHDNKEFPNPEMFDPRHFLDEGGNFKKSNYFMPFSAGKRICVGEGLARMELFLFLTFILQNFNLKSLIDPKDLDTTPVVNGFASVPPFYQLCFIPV
Data set [5] is described as follows: Tmax in Sprague-Dawley rat at 1 mg/kg, iv and 2 mg/kg, po by HPLC analysis. The following applies: in vivo. Format: ADME, organism-based. The procedure, abridged:
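Male Sprague–Dawley rats (n = 2) with jugular and carotid cannulae, 200–250 g, dosed 1 mg/kg iv and 2 mg/kg po in crossover after a 24 h washout. Vehicle was 20% beta-cyclodextrin, pH adjusted with methanesulfonic acid. Twelve serial blood samples were taken over 24 h, plasma measured by HPLC-MS/MS, and parameters derived by noncompartmental analysis.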

Data set [6] can be described thus: Plasma clearance in mouse at 1 mg/kg, iv and 2 mg/kg, po by HPLC analysis. Format: ADME, organism-based.

Regarding `CS(=O)(=O)NC[C@H]1CC[C@H](Nc2nc3c(s2)CCSc2ccccc2-3)CC1`, the IC50 (commonly the midpoint of a concentration-inhibition curve) in data set [1] is greater than 1 µM; in data set [2], greater than 1 µM; against Cytochrome P450 2C19 it was greater than 10 µM. Further, the affinity in data set [3], expressed as Ki, was 0.478 µM. In addition, the fraction unbound in data set [4] was 0.006. Further, the Tmax (as a rule, the time from dosing to the highest level) in data set [5] came to 1.9 h. In data set [6], this compound showed a clearance of 5 mL/min/kg.
